Published values pooled from the literature.
Lines come from different studies, so protocols differ.
Target: Serine/threonine-protein kinase OSR1 (OXSR1, Homo sapiens, UniProt O95747)

| SMILES | read-out | mode | technique | cell line | concentration | quantity | result |
| --- | --- | --- | --- | --- | --- | --- | --- |
| COc1cccc2c(NCc3ccccc3)nc(-n3c(N)nc4ccccc43)nc12 | target engagement in cells | inhibitor | chemoproteomics |  | 20 mM | inhibition | -6.6% |
| Cn1cc(Cl)c2c(Oc3c(F)cc(Nc4cc(Cl)nc(N)n4)cc3F)ccnc21 | cell-free assay |  | competition with immobilised ligand |  | 0.1 µM | remaining binding | 93% |
| O=C(Nc1cnn(-c2csc(C(=O)NC3COC3)c2)c1)Nc1c(F)cccc1Cl | enzyme activity | inhibitor |  |  | 5 µM | remaining activity | 96.5% |
| CCN1CCN(Cc2ccc(NC(=O)c3ccc(C)c(Oc4ccnc5[nH]ccc45)c3)cc2C(F)(F)F)CC1 | target engagement in cells | inhibitor | chemoproteomics | Huh-7 | 1 µM | inhibition | -64.3% |
| CC(C)(O)[C@H]1CC[C@H](Nc2ccc3ncc(-c4cccc(C(F)(F)F)c4)n3n2)CC1 | enzyme activity | inhibitor |  |  | 1 µM | remaining activity | 102% |
| Cc1cc(NC(=O)c2cccc(S(F)(F)(F)(F)F)c2)cc(-n2ccn3nc(-c4cccnc4)cc23)c1 | cell-free assay |  | competition with immobilised ligand |  | 1 µM | remaining binding | 100% |
| Cn1c2c(c3ccc(Cl)c(Cl)c31)C(C#N)C1(CCCC1)NC2=O (centres unmarked) | thermal stability |  | DSF |  | 10 µM | ΔTm | -0.1 °C |
| Cn1nc(C(F)(F)F)cc1-c1cnc(N2CCc3cc(S(=O)(=O)Nc4c(F)cc(Cl)cc4F)cc(N4CCCC4=O)c32)nc1 | cell-free assay |  | competition with immobilised ligand |  | 1 µM | remaining binding | 99% |
| O=C1Nc2ccc(Cl)cc2C1=Cc1cc(Cl)c(O)c(Cl)c1 | cell-free assay |  |  |  | 0.5 µM | remaining signal | 91.6% |
| FC(F)(F)Oc1cccc(-c2cnc3ccc(-c4ccncc4)nn23)c1 | enzyme activity | inhibitor | radiometric |  | 1 µM | activity vs control | 97% |
| Cc1ccc(NC(=O)c2ccc(CN3CCN(C)CC3)cc2)cc1Nc1nc(-c2cccnc2)cs1 | cell-free assay |  |  |  | 0.5 µM | remaining signal | 95.6% |
| Cn1c2c(Cl)c(Cl)ccc2c2cc(N)[nH]c(=O)c21 | thermal stability |  | DSF |  | 10 µM | ΔTm | -0.2 °C |
| COc1cc(Nc2cnc(C#N)c(O[C@H](C)CN(C)C)n2)ncc1-c1cnn(C)c1 | enzyme activity | inhibitor | radiometric |  | 1 µM | remaining activity | 115% |
| CCc1ccccc1C(=O)Nc1n[nH]c2c(C)c(F)c(C3C(C#N)=C(C)N(C)C(C)=C3C#N)cc12 | cell-free assay |  | competition with immobilised ligand |  | 1 µM | remaining binding | 100% |
| CS(=O)(=O)CCNCc1ccc(-c2ccc3ncnc(Nc4ccc(OCc5cccc(F)c5)c(Cl)c4)c3c2)o1 | cell-free assay |  |  |  | 0.5 µM | remaining signal | 105% |
| O=C(O)c1cc(-c2ccc(C3CCNCC3)cc2)c2ccc(-c3ccc(C(F)(F)F)cc3)cc2c1 | cell-free assay |  | competition with immobilised ligand |  | 1 µM | remaining binding | 100% |
| Nc1ncnc2occ(-c3ccc(NC(=O)Nc4cc(C(F)(F)F)ccc4F)cc3)c12 | cell-free assay | inhibitor |  |  | 20 µM | remaining signal | 9.5% |
| O=C1NC(c2ccccn2)Sc2ccccc21 (centres unmarked) | cell-free assay |  | competition with immobilised ligand |  | 1 µM | remaining binding | 100% |
| Cn1c2c(c3ccc(Cl)c(Cl)c31)C(C#N)C1(CCOCC1)NC2=O (centres unmarked) | thermal stability |  | DSF |  | 10 µM | ΔTm | -0.5 °C |
| COc1ccc2c(O[C@@H]3C[C@H]4C(=O)N[C@]5(C(=O)O)CC5/C=C\CCCCC[C@H](NC(=O)OC5CCCC5)C(=O)N4C3)cc(-c3csc(NC(=O)C(C)C)n3)nc2c1C (some centres unmarked) | cell-free assay |  | competition with immobilised ligand |  | 1 µM | remaining binding | 82% |
| N#CC1c2c([nH]c3c(Cl)c(Cl)ccc23)C(=O)NC12CCCCC2 (racemic) | thermal stability |  | DSF |  | 10 µM | ΔTm | 0.1 °C |
| O=C1NC(=O)c2cc(Nc3ccc(F)cc3)c(Nc3ccc(F)cc3)cc21 | cell-free assay |  |  |  | 0.5 µM | remaining signal | 101% |
| Cn1c2c(c3ccc(Cl)c(Cl)c31)C(C#N)C(C)(C)NC2=O (centres unmarked) | thermal stability |  | DSF |  | 10 µM | ΔTm | -0.1 °C |
| Cc1nc(Cc2cccc(C(F)(F)F)c2)sc1-c1ccc(C(N)=O)nc1 | cell-free assay |  | competition with immobilised ligand |  | 1 µM | remaining binding | 100% |
| Cn1c2c(Cl)c(Cl)ccc2c2cn[nH]c(=O)c21 | thermal stability |  | DSF |  | 10 µM | ΔTm | -0.2 °C |
| COc1cc(/C=C/C(=O)CC(=O)/C=C/c2ccc(O)c(OC)c2)ccc1O | enzyme activity | inhibitor |  |  | 1 µM | activity vs control | 104% |
